{"source": "paper PMC3361572", "about": "(Chemistry & biology, 2012)", "key": {"ABHD6": {"target": "T1, ABHD6 (Mus musculus, UniProt Q8R2Y0)", "T1 sequence (Q8R2Y0 1-336)": "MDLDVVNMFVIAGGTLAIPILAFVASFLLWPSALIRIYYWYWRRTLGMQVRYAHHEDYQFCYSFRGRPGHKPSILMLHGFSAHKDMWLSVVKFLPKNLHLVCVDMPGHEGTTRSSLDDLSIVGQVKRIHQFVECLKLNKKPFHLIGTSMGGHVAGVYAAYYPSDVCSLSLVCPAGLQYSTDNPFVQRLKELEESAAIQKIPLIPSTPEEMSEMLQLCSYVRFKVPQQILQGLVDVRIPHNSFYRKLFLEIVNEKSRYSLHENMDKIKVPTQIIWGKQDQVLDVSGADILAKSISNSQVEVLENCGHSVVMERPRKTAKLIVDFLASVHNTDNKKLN", "test": "competitive ABPP, mouse brain membrane proteome", "format": "biochemical", "details": "mouse brain serine hydrolase activities, full ABPP gel", "in_short": "(§1)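 Brain (mouse or rat) or mouse lung proteomes were preincubated with the test compound, then treated with the serine hydrolase probe FP-Rh. Samples were separated by SDS-PAGE and read by in-gel fluorescence scanning. Inhibition was taken as reduced FP-Rh labelling of MAGL, ABHD6, FAAH or CES bands, and IC50 values were calculated from quantified gel bands. Three independent experiments.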"}, "[1]": {"system": "brain 2-AG, AA, AEA, PEA, OEA", "test": "brain lipid profile of KML29-treated rats", "format": "in vivo, rat", "details": "1–40 mg kg^−1 i.p., 4 h", "in_short": "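Wistar rats were given the test compound i.p. (1–40 mg kg−1, saline:emulphor:ethanol 18:1:1 vehicle) or vehicle and killed at 4 h. Brain 2-AG, AA, AEA, PEA and OEA levels were measured. Means ± SEM, n = 3 rats/group, with statistics against vehicle-treated rats.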"}, "MAGL [2]": {"target": "T2, MAGL (Rattus norvegicus, UniProt Q8R431)", "T2 sequence (Q8R431 1-303)": "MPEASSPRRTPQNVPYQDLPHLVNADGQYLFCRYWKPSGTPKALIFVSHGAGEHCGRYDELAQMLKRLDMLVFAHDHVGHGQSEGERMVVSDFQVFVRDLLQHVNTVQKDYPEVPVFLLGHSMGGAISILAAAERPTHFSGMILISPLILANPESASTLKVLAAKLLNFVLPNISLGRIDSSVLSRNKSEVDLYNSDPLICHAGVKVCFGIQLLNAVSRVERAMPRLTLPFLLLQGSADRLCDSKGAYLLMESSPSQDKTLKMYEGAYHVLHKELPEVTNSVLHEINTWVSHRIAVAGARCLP", "test": "competitive ABPP, rat brain membrane proteome", "format": "biochemical", "in_short": "as §1"}, "[3]": {"system": "carboxylesterase (CES) enzymes", "test": "in vitro competitive ABPP in mouse lung proteomes", "format": "biochemical"}, "[4]": {"test": "dissolution in dosing vehicle", "format": "physicochemical", "in_short": "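Test compound was dissolved with prolonged sonication and mild heating. Vehicle was PEG for oral dosing, or saline:emulphor:ethanol (18:1:1) for i.p. dosing.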"}, "MAGL [5]": {"target": "T2, MAGL", "test": "brain 2-AG hydrolytic activity from KML29-treated rats", "format": "in vivo", "details": "4 h", "in_short": "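Wistar rats received the test compound i.p. (1–40 mg kg−1 in saline:emulphor:ethanol 18:1:1) or vehicle and were killed after 4 h. Brain MAGL and FAAH activities were measured as hydrolysis of 2-AG and AEA, respectively. Means ± SEM, n = 3 rats/group, compared with vehicle-treated rats.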"}, "[6]": {"system": "carboxylesterase (CES) enzymes", "test": "gel-based ABPP of liver, lung and spleen from inhibitor-treated mice", "format": "in vivo, mouse"}, "[7]": {"system": "other rat brain serine hydrolases", "test": "competitive ABPP, rat brain proteome, other serine hydrolases", "format": "biochemical", "in_short": "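Rat brain proteome was preincubated with test compound, then labelled with the serine hydrolase-directed probe FP-rhodamine. Proteins were separated by SDS-PAGE and scanned by in-gel fluorescence. Inhibition of individual serine hydrolases was scored as reduced probe labelling.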"}, "FAAH": {"target": "T3, FAAH (Mus musculus, UniProt O08914)", "T3 sequence (O08914 1-579)": "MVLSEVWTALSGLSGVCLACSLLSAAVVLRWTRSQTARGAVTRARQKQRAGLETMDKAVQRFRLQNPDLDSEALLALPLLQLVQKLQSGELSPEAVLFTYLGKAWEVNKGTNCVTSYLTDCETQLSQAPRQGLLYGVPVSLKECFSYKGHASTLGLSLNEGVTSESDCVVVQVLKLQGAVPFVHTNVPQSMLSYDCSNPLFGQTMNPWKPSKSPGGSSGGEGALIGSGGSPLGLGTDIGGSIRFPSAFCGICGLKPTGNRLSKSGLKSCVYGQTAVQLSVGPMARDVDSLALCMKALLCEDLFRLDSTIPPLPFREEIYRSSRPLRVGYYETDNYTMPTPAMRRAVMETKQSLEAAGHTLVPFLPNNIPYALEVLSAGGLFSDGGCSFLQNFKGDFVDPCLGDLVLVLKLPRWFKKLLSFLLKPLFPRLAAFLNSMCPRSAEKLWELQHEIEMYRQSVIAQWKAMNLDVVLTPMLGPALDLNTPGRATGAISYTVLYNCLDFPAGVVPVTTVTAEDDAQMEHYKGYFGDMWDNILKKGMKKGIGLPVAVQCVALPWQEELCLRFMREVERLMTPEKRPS", "test": "competitive ABPP, mouse brain membrane proteome", "format": "biochemical", "details": "mouse brain proteome, concentration range tested 0.001–50 μM", "in_short": "as §1"}}, "note": "Entries after “also recorded” stand apart in the source; their conditions may differ."}
{"smiles": "O=C(OC(C(F)(F)F)C(F)(F)F)N1CCC(C(O)(c2ccc3c(c2)OCO3)c2ccc3c(c2)OCO3)CC1", "note": "[KML29]", "values": [{"measurement": "concentrations with inhibition of ABHD6", "setting": "ABHD6", "value": "> 1", "unit": "µM"}, {"measurement": "brain AA levels", "setting": "[1]", "value": "decrease proportionally with the elevations in 2-AG"}, {"measurement": "brain AEA, PEA, or OEA", "setting": "[1]", "value": "without alteration"}, {"measurement": "elevations in brain 2-AG", "setting": "[1]", "value": "approximately 10 fold"}, {"measurement": "selectivity for rat MAGL relative to rat ABHD6", "setting": "MAGL [2]; rat brain homogenates, competitive ABPP", "value": "> 20", "unit": "fold"}, {"measurement": "inhibitor concentrations with selective inhibition of MAGL", "setting": "MAGL [2]; rat brain serine hydrolase activities, full ABPP gel", "value": "≤ 1", "unit": "µM"}, {"measurement": "IC50", "setting": "MAGL [2]; read-out: IC50 (95% CI), rat MAGL, competitive ABPP, rat brain membrane proteome", "value": 43, "unit": "nM"}, {"measurement": "cross-reactivity with CESs compared to JZL184", "setting": "[3]", "value": "much less cross-reactivity with CESs"}, {"measurement": "dissolution in vehicles for p.o. (PEG) or i.p. [saline:emulphor:ethanol (18:1:1)] administration", "setting": "[4]", "value": "Prolonged sonication and mild heating were also required"}, {"measurement": "decrease of brain 2-AG hydrolytic activity", "setting": "MAGL [5]; 20 mg kg^−1 i.p.", "value": 50, "unit": "%"}, {"measurement": "decrease of brain 2-AG hydrolytic activity", "setting": "MAGL [5]; 40 mg kg^−1 i.p.", "value": 80, "unit": "%"}, {"measurement": "CES inhibition in peripheral tissues, chronic dosing", "setting": "[6]; 40 mg kg^−1 p.o., six days", "value": "minimal cross-reactivity with CES enzymes"}, {"measurement": "doses at which CES cross-reactivity (single ~70 kDa enzyme) was detected", "setting": "[6]; p.o., 4 h, peripheral tissues", "value": "20 to 40", "unit": "mg/kg"}, {"measurement": "additional off-target reactivity with other rat brain serine hydrolases", "setting": "[7]", "value": "did not detect any additional off-target reactivity"}, {"measurement": "FAAH inhibition / cross-reactivity (gel-based ABPP)", "setting": "FAAH", "value": "No inhibition of FAAH was detected; also recorded: complete selectivity for MAGL over FAAH"}]}
